Test results from paper PMC7161550 (British Journal of Pharmacology, 2020).
“And” between values parts separate entries of the source, which are not always exact repeats. Equal values may be shown once. “Also recorded” adds a separate entry of the source. Read-outs that look alike come from different tables or passages of the source.

Tests used:
[1] = target: T1, mouse brain fatty acid amide hydrolase (FAAH) (Mus musculus, UniProt O08914); assay: Ex vivo FAAH activity in mouse brain after oral administration; conditions: for ED50 [95% CI] Brain: 8 hr after oral administration
T1 sequence (O08914 1-579): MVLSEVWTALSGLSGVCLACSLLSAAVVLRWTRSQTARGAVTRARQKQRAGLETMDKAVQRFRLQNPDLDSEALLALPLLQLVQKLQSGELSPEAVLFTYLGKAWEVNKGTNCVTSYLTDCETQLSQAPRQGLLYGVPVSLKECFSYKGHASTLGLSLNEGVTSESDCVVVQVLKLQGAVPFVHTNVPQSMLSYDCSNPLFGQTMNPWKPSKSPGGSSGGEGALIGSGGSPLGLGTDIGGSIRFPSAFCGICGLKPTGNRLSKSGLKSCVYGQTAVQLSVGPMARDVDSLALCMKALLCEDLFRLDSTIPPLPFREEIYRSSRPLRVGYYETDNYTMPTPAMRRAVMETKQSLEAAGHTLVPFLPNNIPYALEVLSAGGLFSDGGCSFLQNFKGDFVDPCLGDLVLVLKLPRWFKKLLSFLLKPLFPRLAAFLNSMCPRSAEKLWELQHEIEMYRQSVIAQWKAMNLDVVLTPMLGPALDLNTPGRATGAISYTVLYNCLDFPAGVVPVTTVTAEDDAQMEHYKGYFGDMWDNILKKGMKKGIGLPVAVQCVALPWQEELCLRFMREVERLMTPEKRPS
Procedure, shortened: (§1)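 Liver and half-brain were collected into FAAH membrane buffer (3 mM MgCl2, 1 mM EDTA, 50 mM Tris HCl, pH 7.4) and stored at −20°C. Homogenates (15 μg protein brain, 5 μg liver) were pre-incubated 15 min at 37°C. AEA + 3H‑AEA + BSA was added for 10 min (brain) or 7 min (liver), then charcoal. Scintillation counting gave % remaining activity versus controls after blank subtraction.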

COS‐hFAAH cells = assay: Quantification of compounds in COS‐hFAAH supernatant, cell lysates and medium; assay type: in vitro ADME; conditions: 1, 3 and 24 hr
[2] = target: T2, human recombinant fatty acid amide hydrolase (FAAH) (Homo sapiens, UniProt O00519); assay: FAAH activity in intact COS‐hFAAH cells; assay type: cell-based
T2 sequence (O00519 1-579): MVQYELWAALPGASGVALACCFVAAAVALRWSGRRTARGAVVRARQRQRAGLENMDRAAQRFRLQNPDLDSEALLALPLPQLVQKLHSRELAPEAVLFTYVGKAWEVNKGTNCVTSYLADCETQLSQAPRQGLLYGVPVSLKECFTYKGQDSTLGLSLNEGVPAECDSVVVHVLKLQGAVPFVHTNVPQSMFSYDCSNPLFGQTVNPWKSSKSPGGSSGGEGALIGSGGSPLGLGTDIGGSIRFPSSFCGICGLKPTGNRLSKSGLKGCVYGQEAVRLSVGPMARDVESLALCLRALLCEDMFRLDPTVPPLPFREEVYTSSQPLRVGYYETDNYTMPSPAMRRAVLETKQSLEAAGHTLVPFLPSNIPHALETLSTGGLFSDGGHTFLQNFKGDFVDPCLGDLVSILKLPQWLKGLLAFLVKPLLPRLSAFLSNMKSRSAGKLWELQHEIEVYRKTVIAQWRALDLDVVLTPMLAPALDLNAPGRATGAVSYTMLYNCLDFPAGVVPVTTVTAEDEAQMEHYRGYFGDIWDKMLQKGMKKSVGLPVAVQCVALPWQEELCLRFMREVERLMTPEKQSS

[3] = target: T3, mouse liver fatty acid amide hydrolase (FAAH) (Mus musculus, UniProt O08914); assay: Ex vivo FAAH activity in mouse liver after oral administration; conditions: for ED50 [95% CI] Liver: 8 hr after oral administration
T3 sequence (O08914 1-579): T1 sequence (O08914 1-579)
Procedure, shortened: as §1

[4] = Plasma and brain levels of BIA 10‐2474 and PF‐04457845 in mice; assay type: in vivo; conditions: mouse; for Tmax / half-life / AUC(0-t) / Cmax: po
[5] = target: T4, fatty acid amide hydrolase (Rattus norvegicus, UniProt P97612); assay: Gel‐based competitive ABPP in vitro, TAMRA‐FP probe, rat brain fractions; assay type: biochemical; conditions: 1 hr
T4 sequence (P97612 1-579): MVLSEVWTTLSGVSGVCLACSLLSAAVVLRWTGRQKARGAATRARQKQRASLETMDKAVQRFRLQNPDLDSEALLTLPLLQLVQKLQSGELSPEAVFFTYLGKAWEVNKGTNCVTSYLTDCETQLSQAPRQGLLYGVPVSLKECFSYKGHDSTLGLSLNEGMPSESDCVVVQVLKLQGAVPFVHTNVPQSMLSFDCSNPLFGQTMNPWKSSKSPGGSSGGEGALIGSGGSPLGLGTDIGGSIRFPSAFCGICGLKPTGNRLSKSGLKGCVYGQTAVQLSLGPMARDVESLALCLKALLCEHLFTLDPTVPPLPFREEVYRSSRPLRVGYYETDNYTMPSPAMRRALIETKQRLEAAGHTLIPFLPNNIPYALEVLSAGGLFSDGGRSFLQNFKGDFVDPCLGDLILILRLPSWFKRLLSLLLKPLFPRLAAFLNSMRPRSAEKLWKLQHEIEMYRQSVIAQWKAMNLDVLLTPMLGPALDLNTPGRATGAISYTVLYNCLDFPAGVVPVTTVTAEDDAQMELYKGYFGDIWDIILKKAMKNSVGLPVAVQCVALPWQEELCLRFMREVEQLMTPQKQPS
Procedure, shortened: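 Rat brain membrane and soluble protein extracts (200 μg) were incubated 1 hr at room temperature with test compound at 1 nM–100 μM, DMSO vehicle or PMSF 3 mM. Active serine hydrolases were then labelled with TAMRA‑FP probe (2 μM final) for 1 hr at room temperature. Bands were visualized by in-gel fluorescence.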

[6] = tested on: 229 assays for receptors, enzymes, transporters, ion channels, hormones, growth factors and inflammatory mediators; assay type: binding; conditions: 10 and 50 μM
[7] = brain (without cerebellum), 0.3 mg/kg

## CN(C(=O)n1cnc(-c2ccc[n+]([O-])c2)c1)C1CCCCC1 [BIA 10‐2474, 3‐(1‐(cyclohexyl (methyl)carbamoyl)‐1H‐imidazol‐4‐yl)pyridine 1‐oxide]
[1]; 480 min
  ED50 [95% CI] Brain: 13.5 μg·kg^−1 and 13.5 [10.2, 17.7] μg·kg^−1
[1]; po, read-out: maximal inhibition of brain FAAH
  inhibition at 0.1 mg/kg: 91.4%
COS‐hFAAH cells
  detection in cell lysates: undetectable
  stability in cellular media over time: stable
[2]
  fold less potent than PF‐04457845 in inhibiting human FAAH in situ: 10 fold
[2]; IC50 [95% CI], incubation 1 hr
  IC50: 74.4 nM
[2]; IC50 [95% CI], incubation 3 hr
  IC50: 42.5 nM
[2]; IC50 [95% CI], incubation 24 hr
  IC50: 18 nM
[2]; IC50 values over all incubation times, intact cells expressing human FAAH
  IC50: 18 to 74 nM
[3]; 480 min
  ED50 [95% CI] Liver: 6.2 μg·kg^−1 and 6.2 [4.8, 7.9] μg·kg^−1
[3]; po, read-out: inhibition of liver FAAH
  inhibition at 0.1 mg/kg: > 96.5%
[4]; 0.1 mg·kg^−1 p.o.
  Brain AUClast: 11.3 ng·h/g
  Brain C max: 5.3 ng/g
[4]; 0.1 mg·kg^−1 p.o., equivalent of 5.3 ng·g^−1
  maximum level in brain: 18 nM
[4]; 0.1 mg·kg^−1 p.o., equivalent of 33.0 ng·ml^−1
  maximum level in plasma: 109 nM
[4]; 0.3 mg·kg^−1 p.o.
  Brain AUClast: 60.8 ng·h/g
  Brain C max: 21.6 ng/g
[4]; brain (without cerebellum), 0.1 mg/kg
  Tmax: 1 h
[4]; [7]
  Tmax: 1 h
  half-life: 1.75 h
[4]; plasma, 0.1 mg/kg
  AUC(0-t): 110 ng·h/mL
  Cmax: 33 ng/mL
  Tmax: 1 h
  half-life: 2.2 h
[4]; plasma, 0.3 mg/kg
  AUC(0-t): 338 ng·h/mL
  Cmax: 104 ng/mL
  Tmax: 1 h
  half-life: 1.9 h
[5]
  concentration that completely inhibited the band corresponding to the MW of FAAH: 100 µM
[6]
  off‐target activity at the sites studied: no significant activity

## O=C(Nc1cccnn1)N1CCC(=Cc2cccc(Oc3ccc(C(F)(F)F)cn3)c2)CC1 [PF‐04457845]
[1]; 0.1 mg·kg^−1 p.o., 48 hr
  brain FAAH activity, % of control levels: 43.8%
[1]; 0.1 mg·kg^−1 p.o., over 24 hr
  inhibition of cerebral FAAH, mean values: above 88.7%
[1]
  ED50 [95% CI] Brain: 4.3 [1.8, 9.9] μg·kg^−1
COS‐hFAAH cells
  detection in cell lysates: detected
  stability in cellular media over time: not stable
[2]; read-out: IC50 [95% CI], incubation 1 hr
  IC50: 4.3 nM
[2]; read-out: IC50 [95% CI], incubation 3 hr
  IC50: 3.4 nM
[3]; 0.1 mg·kg^−1 p.o., 48 hr
  liver FAAH activity, % of control levels: 72.3%
[3]; 0.1 mg·kg^−1 p.o., over 24 hr
  inhibition of hepatic FAAH, mean values: above 88.7%
[3]
  ED50 [95% CI] Liver: 2.0 [1.8, 2.2] μg·kg^−1
[4]; 0.03 mg·kg^−1 p.o.
  Plasma AUClast: 4.3 ng·h/mL
  Plasma C max: 1.3 ng/mL
  Plasma t max: 2 h
  detection in the brain: not detectable
[4]; 0.1 mg·kg^−1 p.o.
  Brain AUClast: 22.9 ng·h/g
  Brain C max: 3.7 ng/g
  Brain t max: 2 h
  Plasma AUClast: 238.3 ng·h/mL
  Plasma C max: 38.3 ng/mL
  Plasma t max: 2 h
  brain levels, fold lower than in plasma: approximately 10 fold
[5]
  concentration that completely inhibited the band corresponding to the MW of FAAH: 0.1 µM
[6]
  off‐target activity at the sites studied: active at a number of sites; also recorded: significant activity at several receptors, transporters and ion channels
